Measurements: ChEMBL document CHEMBL1139399, “Synthesis and biological evaluation of glucuronide prodrugs of the histone deacetylase inhibitor CI-994 for application in selective cancer chemotherapy” (Bioorg Med Chem, 2008)
In brackets after ≈: the same amount, converted by molar mass. Activity calls are given as the source filed them. No cut-off for these calls is given here.

Columns and labels:
[1] = Stability in 0.02M phosphate buffer at pH 2.1 after 72 hrs; type: physicochemical; conditions: pH 2.1, 72 h
How it was run: (§1)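 Compounds held in 0.02 M phosphate buffer (pH 2.1 or pH 7 as per line) at 37 °C for 72 h; degradation followed by HPLC with UV detection.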

NCI-H661 [2] = assay: Antiproliferative activity against human NCI-H661 cells after 48 hrs in presence of beta-glucuronidase; type: functional, cell-based; conditions: NCI-H661, 48 h
How it was run: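 NCI-H661 cells in RPMI 1640 + 10% FCS (37 °C, 5% CO2); E. coli β-glucuronidase added to culture medium at 40 U/ml. 4 × 10^3 cells/well plated 24 h before compound, 48 h treatment, then XTT added and 4 h further incubation at 37 °C; absorbance at 480 nm. Three experiments in triplicate, standard deviation shown.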

NCI-H661 [3] = assay: Antiproliferative activity against human NCI-H661 cells after 48 hrs; type: functional, cell-based
How it was run: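 NCI-H661 NSCLC cells grown in RPMI 1640 + 10% FCS, 37 °C, 5% CO2; 4 × 10^3 cells/well seeded, grown 24 h, then exposed to compound for 48 h without β-glucuronidase. XTT labeling mixture added, further 4 h at 37 °C, absorbance read at 480 nm. Three experiments in triplicate; standard deviation shown.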

[4] = target: Histone deacetylase (Homo sapiens) (UniProt Q13547+O15379+Q9UBN7+Q92769+Q9UQL6+Q8WUI4+Q9BY41+Q96DB2+P56524+Q9UKV0+Q969S8); assay: Inhibition of HDAC in human NCI-H661 cells assessed as histone H4 acetylation after 6 hrs in presence of beta-glucuronidase by Western blot analysis; type: cell-based
How it was run: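 NCI-H661 cells (5 × 10^5) exposed 6 h with β-glucuronidase (40 U/ml) in medium; compounds at 100 µM, TSA control 100 nM, DMSO 0.1%. Laemmli buffer lysis, sonication, SDS–PAGE; blots probed with rabbit polyclonal anti-acetyl-histone H4 (1/500), α-tubulin loading control (1/2000), HRP secondaries (1/5000), ECL detection.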

[5] = Stability in 0.02M phosphate buffer at pH 7 after 72 hrs; type: physicochemical; conditions: pH 7, 72 h; how it was run: as §1
[6] = Aqueous solubility in phosphate buffer at pH 7; type: physicochemical
How it was run: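 Solubility in 0.02 M phosphate buffer, pH 7; sample filtered through 0.45 µm filter, diluted in HPLC phase and quantified by HPLC (UV) against a calibration curve of 0.1–0.025 mg/mL prepared from a DMSO stock diluted in the same buffer.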

[7] = Stability in cell culture medium in presence of 10% foetal calf serum; type: ADME; conditions: cattle
How it was run: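 Incubation in cell culture medium supplemented with 10% foetal calf serum at 37 °C; solution monitored by HPLC (UV detection) over 72 h.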

Row | Compound | Stability [1] | IC50 (NCI-H661 [2]) [µM] | Activity (NCI-H661 [3]) | Activity [4] | Stability [5] | solubility [6] [µg/mL] | Stability [7] | IC50 (NCI-H661 [3]; NCI-H661, 48 h) [µM]
1 | CC(=O)Nc1ccc(C(=O)Nc2ccccc2NC(=O)OCc2ccc(O[C@@H]3O[C@H](C(=O)O)[C@@H](O)[C@H](O)[C@H]3O)c([N+](=O)[O-])c2)cc1 | Stable | 20 | inactive | Active | Stable | 1000 (≈ 1560 µM) | Stable | –
2 | CC(=O)Nc1ccc(C(=O)Nc2ccccc2N)cc1 [TACEDINALINE] | – | – | – | – | – | 80 (≈ 297 µM) | – | 20
3 | CC(=O)Nc1ccc(C(=O)Nc2ccccc2NC(=O)O[C@@H]2O[C@H](C(=O)O)[C@@H](O)[C@H](O)[C@H]2O)cc1 | Stable | 20 | inactive | Active | Stable | 1000 (≈ 2040 µM) | Stable | –
